{"source": "ChEMBL document CHEMBL1127799", "about": "“Derivatives of a novel cyclopeptolide. 1. Synthesis, antifungal activity, and structure-activity relationships” (1994)", "format_in_all_cases": "functional", "key": {"Candida tropicalis [1]": {"test_system": "Candida tropicalis", "assay": "Tested for minimum inhibitory concentration against Candida tropicalis (C.t) at pH 4.5.", "method_in_brief": "(§1)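 Broth microdilution in malt extract broth, initial pH 4.5 or 6.5, with 1×10^3 CFU per 0.2 mL well of thawed stored cultures. Compound stocks were made in 5% DMSO/0.2% Tween 80 and diluted to final 0.05–100 μg/mL. Plates were incubated 48 h at 30 °C and read macroscopically. MIC was the lowest concentration with no detectable growth. Vehicle-only wells served as controls.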"}, "Pichia kudriavzevii [2]": {"test_system": "Pichia kudriavzevii", "assay": "Tested for minimum subinhibitory concentration against Candida krusei 132 (C.k) at pH 6.5.", "method_in_brief": "(§2)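 Malt extract broth microdilution, initial pH 6.5, inoculum 1×10^3 CFU per 0.2 mL well. Compound diluted from 0.08% stock (5% DMSO/0.2% Tween 80) to final 0.05–100 μg/mL. Macroscopic reading after 48 h, 30 °C. MSIC = lowest concentration giving visible growth inhibition in at least two of three triplicates. Vehicle-only negative controls.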"}, "[3]": {"test_system": "Meyerozyma guilliermondii", "assay": "Tested for minimum inhibitory concentration against Candida guilliermondii 80 (C.g) at pH of 6.5.", "method_in_brief": "as §1"}, "Candida tropicalis [4]": {"test_system": "Candida tropicalis", "assay": "Tested for minimum subinhibitory concentration against Candida tropicalis 43 (C.t) at pH 6.5.", "method_in_brief": "as §2"}, "Mus musculus [5]": {"test_system": "Mus musculus", "assay": "Tested for efficacy of compound in experimental systemic candidosis (mouse) after intraperitoneal treatment at dosage of 8 *50 mg kg e-1", "method_in_brief": "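Mice (female NMRI, 18–20 g; 10 per group) infected by tail-vein injection of 10⁶ CFU C. albicans no. 124. Compound was given intraperitoneally twice daily on 4 consecutive days, starting 2 h before inoculation. Efficacy was scored as survival rate up to day 9 after infection.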"}, "Candida tropicalis [6]": {"test_system": "Candida tropicalis", "assay": "Tested for minimum inhibitory concentration against Candida tropicalis 43 (C.t) at pH of 6.5.", "method_in_brief": "as §1"}, "Mus musculus [7]": {"test_system": "Mus musculus", "assay": "Tested for efficacy of compound in experimental vaginal candidosis (mouse) after intraperitoneal treatment at dosage of 4 x50 mg kg e-1", "method_in_brief": "(§3)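 Female NMRI mice (18–20 g; 10 per group) were hormonally conditioned and infected intravaginally with 3.5×10^4 CFU C. albicans no. 124 in 50 μL Sabouraud's glucose broth. Four doses were given by gavage or ip, at 2 h before and 2, 18 and 24 h after infection. One day after the last dose, vaginal swabs were plated on Sabouraud agar with streptomycin (0.1 mg/mL) for 48 h at 37 °C. Failed reisolation counted as cure.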"}, "Candida albicans [8]": {"test_system": "Candida albicans", "assay": "Tested for minimum inhibitory concentration against Candida albicans 4 (Candida albicans) at pH 4.5.", "method_in_brief": "as §1"}, "Candida albicans [9]": {"test_system": "Candida albicans", "assay": "Tested for minimum inhibitory concentration against Candida albicans 124 (Candida albicans) at pH of 6.5.", "method_in_brief": "as §1"}, "[10]": {"test_system": "Meyerozyma guilliermondii", "assay": "Tested for minimum subinhibitory concentration against Candida guilliermondii 80 (C.g) at pH 6.5.", "method_in_brief": "as §2"}, "Rattus norvegicus [11]": {"test_system": "Rattus norvegicus", "assay": "Tested for efficacy of compound in experimental vaginal candidosis (rat) after intraperitoneal treatment at dosage of 2x 100 mg kg e-1", "method_in_brief": "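Female Wistar rats (~150 g; 10 per group) were hormonally conditioned and infected intravaginally with 3.5×10^4 CFU C. albicans no. 124 in 50 μL broth. Intraperitoneal dosing was given twice, 2 h before and 18 h after infection. Swabs taken one day after the last dose were plated on streptomycin Sabouraud agar (48 h, 37 °C). Cure meant failed reisolation.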"}, "Mus musculus [12]": {"organism": "Mus musculus", "assay": "Tested for efficacy of compound in experimental vaginal candidosis (mouse) after oral treatment at dosage of 4 x150 mg kg e-1", "method_in_brief": "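Vaginal candidiasis in hormonally conditioned female NMRI mice (18–20 g), 10 per group, inoculated intravaginally with 50 μL Sabouraud's glucose broth containing 3.5×10^4 CFU C. albicans no. 124. Dosed four times per gavage, 2 h before and 2, 18 and 24 h after infection. Vaginal swabs plated on Sabouraud's glucose agar with streptomycin (0.1 mg/mL), 48 h at 37 °C. Cure = failed reisolation.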"}, "Candida albicans [13]": {"test_system": "Candida albicans", "assay": "Tested for minimum inhibitory concentration against Candida albicans 26 (Candida albicans) at pH 4.5.", "method_in_brief": "as §1"}, "Candida albicans [14]": {"test_system": "Candida albicans", "assay": "Tested for minimum subinhibitory concentration against Candida albicans 4 (Candida albicans) at pH 4.5.", "method_in_brief": "(§4)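 Malt extract broth microdilution at initial pH 4.5, 1×10^3 CFU/0.2 mL well, final compound 0.05–100 μg/mL diluted from DMSO/Tween 80 stocks. Incubation was 48 h at 30 °C with macroscopic reading. MSIC was the lowest concentration causing visible growth inhibition in at least two of three triplicates.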"}, "Candida albicans [15]": {"test_system": "Candida albicans", "assay": "Tested for minimum inhibitory concentration against Candida albicans 3 (Candida albicans) at pH 6.5.", "method_in_brief": "(§5)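 Broth microdilution in malt extract broth, initial pH 6.5, 1×10^3 CFU per 0.2 mL well, from liquid-nitrogen-stored Sabouraud cultures. Compound from 0.08% stock in 5% DMSO/0.2% Tween 80, final 0.05–100 μg/mL. Visual reading after 48 h at 30 °C. MIC = lowest concentration with no detectable growth. Vehicle-only negative controls.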"}, "Candida albicans [16]": {"test_system": "Candida albicans", "assay": "Tested for minimum subinhibitory concentration against Candida albicans 88 (Candida albicans) at pH 6.5.", "method_in_brief": "as §2"}, "Candida albicans [17]": {"test_system": "Candida albicans", "assay": "Tested for minimum subinhibitory concentration against Candida albicans 90 (Candida albicans) at pH 4.5.", "method_in_brief": "as §4"}, "Candida albicans [18]": {"test_system": "Candida albicans", "assay": "Tested for minimum subinhibitory concentration against Candida albicans 9 (Candida albicans) at pH 6.5.", "method_in_brief": "as §2"}, "Candida albicans [19]": {"test_system": "Candida albicans", "assay": "Tested for minimum subinhibitory concentration against Candida albicans 3 (Candida albicans) at pH 6.5.", "method_in_brief": "as §2"}, "Candida albicans [20]": {"test_system": "Candida albicans", "assay": "Tested for minimum subinhibitory concentration against Candida albicans 90 (Candida albicans) at pH 6.5.", "method_in_brief": "as §2"}, "Candida albicans [21]": {"test_system": "Candida albicans", "assay": "Tested for minimum inhibitory concentration against Candida albicans 90 (Candida albicans) at pH 4.5.", "method_in_brief": "as §1"}, "[22]": {"test_system": "Meyerozyma guilliermondii", "assay": "Tested for minimum inhibitory concentration against Candida guilliermondii 80 (C.g) at pH of 4.5.", "method_in_brief": "as §1"}, "Candida albicans [23]": {"test_system": "Candida albicans", "assay": "Tested for minimum inhibitory concentration against Candida albicans 88 (Candida albicans) at pH 6.5.", "method_in_brief": "as §5"}, "[24]": {"test_system": "Meyerozyma guilliermondii", "assay": "Tested for minimum subinhibitory concentration against Candida guilliermondii 80 (C.g) at pH 4.5.", "method_in_brief": "as §4"}, "Candida albicans [25]": {"test_system": "Candida albicans", "assay": "Tested for minimum subinhibitory concentration against Candida albicans 9 (Candida albicans) at pH 4.5.", "method_in_brief": "as §4"}, "Mus musculus [26]": {"test_system": "Mus musculus", "assay": "Tested for efficacy of compound in experimental vaginal candidosis (mouse) after intraperitoneal treatment at dosage of 4 x100 mg kg e-1", "method_in_brief": "as §3"}, "Rattus norvegicus [27]": {"organism": "Rattus norvegicus", "assay": "Tested for efficacy of compound in experimental vaginal candidosis (rat) after oral treatment at dosage of 2x 150 mg kg e-1", "method_in_brief": "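Hormonally conditioned female Wistar rats (~150 g), 10 per group, given intravaginal C. albicans no. 124, 3.5×10^4 CFU in 50 μL Sabouraud's glucose broth. Oral dosing twice, 2 h before and 18 h after infection. Vaginal swabs plated on Sabouraud's glucose agar with streptomycin (0.1 mg/mL), 48 h at 37 °C. Cured when C. albicans not reisolated.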"}, "Pichia kudriavzevii [28]": {"test_system": "Pichia kudriavzevii", "assay": "Tested for minimum inhibitory concentration against Candida krusei 132 (C.k) at pH 4.5.", "method_in_brief": "as §1"}, "Candida albicans [29]": {"test_system": "Candida albicans", "assay": "Tested for minimum subinhibitory concentration against Candida albicans 26 (Candida albicans) at pH 6.5.", "method_in_brief": "as §2"}, "Candida albicans [30]": {"test_system": "Candida albicans", "assay": "Tested for minimum subinhibitory concentration against Candida albicans 4 (Candida albicans) at pH 6.5.", "method_in_brief": "as §2"}, "Candida albicans [31]": {"test_system": "Candida albicans", "assay": "Tested for minimum inhibitory concentration against Candida albicans 88 (Candida albicans) at pH 4.5.", "method_in_brief": "as §1"}}, "data": [{"compound": "CC[C@@H](C)[C@H]1C(=O)NCC(=O)N(C)[C@@H](C(C)C)C(=O)N[C@@H](Cc2ccc(OC)cc2)C(=O)O[C@H](C)C(=O)N2CCCC[C@H]2C(=O)N(C)[C@@H](C(C)C)C(=O)N[C@@H](C(C)C)C(=O)N(C)[C@@H](CC(=O)O)C(=O)N(C)[C@@H]([C@@H](C)CC)C(=O)N1C", "values": [{"measurement": "MIC", "setting": "Candida tropicalis [1]", "value": 1.56, "unit": "mg/L"}, {"measurement": "MSIC", "setting": "Pichia kudriavzevii [2]", "value": 3.12, "unit": "µg/mL"}, {"measurement": "MIC", "setting": "[3]", "value": "> 100", "unit": "mg/L"}, {"measurement": "MSIC", "setting": "Candida tropicalis [4]", "value": 6.25, "unit": "µg/mL"}, {"measurement": "Efficacy", "setting": "Mus musculus [5]", "value": 20, "unit": "%"}, {"measurement": "MIC", "setting": "Candida tropicalis [6]", "value": 100, "unit": "mg/L"}, {"measurement": "Efficacy", "setting": "Mus musculus [7]", "value": 7, "unit": "%"}, {"measurement": "MIC", "setting": "Candida albicans [8]", "value": 6.25, "unit": "mg/L"}, {"measurement": "MIC", "setting": "Candida albicans [9]", "value": 50, "unit": "mg/L"}, {"measurement": "MSIC", "setting": "[10]", "value": 12.5, "unit": "µg/mL"}, {"measurement": "Efficacy", "setting": "Rattus norvegicus [11]", "value": 76, "unit": "%"}, {"measurement": "Efficacy", "setting": "Mus musculus [12]", "value": 31, "unit": "%"}, {"measurement": "MIC", "setting": "Candida albicans [13]", "value": 6.25, "unit": "mg/L"}, {"measurement": "MSIC", "setting": "Candida albicans [14]", "value": 0.78, "unit": "µg/mL"}, {"measurement": "MIC", "setting": "Candida albicans [15]", "value": "> 100", "unit": "mg/L"}, {"measurement": "MSIC", "setting": "Candida albicans [16]", "value": 3.12, "unit": "µg/mL"}, {"measurement": "MSIC", "setting": "Candida albicans [17]", "value": 0.78, "unit": "µg/mL"}, {"measurement": "MSIC", "setting": "Candida albicans [18]", "value": 12.5, "unit": "µg/mL"}, {"measurement": "MSIC", "setting": "Candida albicans [19]", "value": 6.25, "unit": "µg/mL"}, {"measurement": "MSIC", "setting": "Candida albicans [20]", "value": 3.12, "unit": "µg/mL"}, {"measurement": "MIC", "setting": "Candida albicans [21]", "value": 3.12, "unit": "mg/L"}, {"measurement": "MIC", "setting": "[22]", "value": 6.25, "unit": "mg/L"}, {"measurement": "MIC", "setting": "Candida albicans [23]", "value": 100, "unit": "mg/L"}, {"measurement": "MSIC", "setting": "[24]", "value": 0.8, "unit": "µg/mL"}, {"measurement": "MSIC", "setting": "Candida albicans [25]", "value": 0.78, "unit": "µg/mL"}, {"measurement": "Efficacy", "setting": "Mus musculus [26]", "value": 14, "unit": "%"}, {"measurement": "Efficacy", "setting": "Rattus norvegicus [27]", "value": 0, "unit": "%"}, {"measurement": "MIC", "setting": "Pichia kudriavzevii [28]", "value": "> 100", "unit": "mg/L"}, {"measurement": "MSIC", "setting": "Candida albicans [29]", "value": 6.25, "unit": "µg/mL"}, {"measurement": "MSIC", "setting": "Candida albicans [30]", "value": 12.5, "unit": "µg/mL"}, {"measurement": "MIC", "setting": "Candida albicans [31]", "value": 12.5, "unit": "mg/L"}]}]}
